From paper PMC12679430 (RSC Advances, 2025)

What was measured:
Hela cells = experiment: Antiproliferative assay; type: cell-based; conditions: Homo sapiens, 72 h, read-out: Antiproliferative IC50, Hela
SiHa cells = experiment: Antiproliferative assay; type: cell-based; conditions: Homo sapiens, 72 h, read-out: Antiproliferative IC50, SiHa
[1] = system: human normal cervical epithelial cells (HcerEpic); experiment: Toxicity in normal cervical epithelial cells; type: cell-based; conditions: Epithelial cell, read-out: IC50, HcerEpic
Method in brief: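 Cells grown in IMDM with 20% FBS, 100 U/mL penicillin and 100 µg mL−1 streptomycin at 37 °C, humidified 5% CO2. Serially diluted test compound applied for 72 h. Alamar blue (1 mM stock solution) then added for another 5–6 h, with the signal read at 530/590 nm. Data normalised to DMSO vehicle, mean of three independent measurements, and IC50 fitted from the curves.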

[2] = Microsomal stability assay; type: in vitro ADME; conditions: human, human liver microsomes, pH 7.4
[3] = in clinical; cited from earlier work

Row | SMILES | IC50 (Hela cells) [µM] | IC50 (SiHa cells) [µM] | IC50 [1] [µM] | half-life at 0.5 µM [2] [min] | dose-limiting toxicities [3]
1 | O=C(CCCCCCNC(=O)c1cnc(N(c2ccccc2)c2ccccc2)nc1)NO [ACY1215] | 6.8 ± 0.35 | 11.3 ± 0.8 | > 50 | 402 | 
2 | O=C(NO)c1ccc(CN(c2cnccn2)c2cnccn2)cc1 [KA2507] |  |  |  |  | no dose-limiting toxicities
